77 molecules from PubChem BioAssay AID1515 (The Scripps Research Institute Molecular Screening Center, 2009) can be followed below.

The inhibition is the relative decrease from the control value, in per cent.

Among all 220,000 compounds or so, about 440 (0.2%) were called active. Only a selection was taken, and actives are over-represented in it overall. Values without a mark were called inactive.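 The calls were made as follows: active = inhibition above the campaign mean of all tested compounds plus 3 SD (cut at about 14% in these data); inactive = the rest.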

Chain of Serine hydrolase RBBP9 (Homo sapiens) (O75884 whole entry, looked up): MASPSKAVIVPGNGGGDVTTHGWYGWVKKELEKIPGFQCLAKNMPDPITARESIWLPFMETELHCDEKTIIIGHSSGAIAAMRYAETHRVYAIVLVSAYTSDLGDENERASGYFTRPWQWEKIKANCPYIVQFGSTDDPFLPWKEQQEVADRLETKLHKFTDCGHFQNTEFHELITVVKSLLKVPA

The test has as its target Serine hydrolase RBBP9 (Homo sapiens) (UniProt O75884). Put plainly: human RBBP9 inhibitors, primary screen, biochemical, fluorescence polarization, FP-Rh probe, HTS (AID 1515).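 Also: plate controls were DMSO wells with RBBP9 for no effect and wells lacking RBBP9 protein for full effect.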 Conditions: recombinant RBBP9, FP-Rh probe fluorescence polarization; at 7.94 µM; hits give high values. The essentials: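 System: RBBP9 protein / Buffer or medium: Tris/NaCl buffer pH 8.0 with 0.1% Pluronic / Probe or stimulus: Serine-hydrolase probe FP-Rh, 375 nM pre-mixing / Dosing: 7.94 µM single dose, 0.794% DMSO / Times: enzyme-compound preincubation 30 min, then probe labeling 45 min, 25 °C / Technique: fluorescence polarization (mP), excitation 525 nm, emission 598 nm / Replication: singlicate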
(In general: Polarisation of emitted light reports the rotation of a fluorescent probe.)
As to `Cc1ccc(OCC(=O)N2CCN(C(=O)c3cccnc3)CC2)cc1`, the inhibition was -7.21%.

For the molecule `CC(=O)Nc1nc(C)c(-c2csc(Nc3ccc(S(N)(=O)=O)cc3)n2)s1`, the inhibition was -4.68%.

For `CCOC(=O)C1=C(CC)OC(N)=C(C#N)C1c1ccc(F)cc1F` (configuration not stated), the inhibition is -1.24%.

As to `COc1ccc(/C=N/NC(=O)c2ccccc2)cc1OS(=O)(=O)c1ccccc1`, the inhibition was -7.38%.

Regarding `Cc1cccc(C)c1Nc1c(-c2ccccc2O)nc2ncccn12`, the inhibition was 4.64%.

For `CC(=O)Nc1ccc(NC(=S)NC(=O)c2ccc([N+](=O)[O-])c(C)c2)cc1`, the inhibition is 6.76%.

With `Brc1cc(/C=N/n2cnnc2)oc1Br`, the inhibition is -14.7%.

`CC(C)n1c(=S)[nH]c2cc(C(F)(F)F)ccc21`: the inhibition is -5.5%.

For the molecule `CCN(C(=O)Cc1nc(N)n[nH]1)C1(C(=O)Nc2ccccc2)CCCCC1`, the inhibition was 4.99%.

In the case of `Cc1cc([N+](=O)[O-])nn1CC(=O)Nc1ccc(Cc2ccncc2)cc1`, the inhibition was -7.35%.

As to `CC(C)(C)C1CCC(C(=O)Nc2cccnc2)CC1` (configuration not stated), the inhibition is -3.33%.

For `COc1cc2c3c(c1)/C(=C1/SC(=S)NC1=O)C(=O)N3C(C)(C)C=C2C`, the inhibition is -0.69%.

As for `O=C1CN(C(=O)CN2C(=O)NC3(CCCCC3)C2=O)c2ccccc2N1`, the inhibition was -4.87%.

As for `Cc1ccc(S(=O)(=O)/N=C(\CN2CCOCC2)N2CCOCC2)cc1`, the inhibition is 5.6%.

For the molecule `CCCC(NC(=O)c1ccco1)c1nc2ccccc2[nH]1` (configuration not stated), the inhibition was 0.23%.

With `COC(=O)COc1ccc(C2NC(=O)NC(C)=C2C(=O)NCc2ccccc2)cc1OC` (configuration not stated), the inhibition is -2.89%.

Turning to `O=C(O)c1ccccc1-c1ccccc1C(=O)Nc1nccs1`, the inhibition was -2.01%.

On to `O=c1[nH][nH]c(=O)c2cc(N3CCCC3)ccc12`, for which the inhibition is 0.44%.

For `Cc1cc(/C=C(/C#N)C(=O)Nc2ccc(Cl)cc2)c(C)n1-c1cccnc1`, the inhibition was -4.94%.

`Cc1cc(CO)nn1-c1ccc([N+](=O)[O-])cc1`: the inhibition is -1.67%.

For `CCC(=O)Nc1c(C)n[nH]c1C`, the inhibition was -4.5%.

On to `COc1cc(C2C(C(=O)OCCC#N)=C(C)NC3=C2S(=O)(=O)c2ccccc23)cc(OC)c1OC` (configuration not stated), for which the inhibition is 21.6% (active).

Regarding `COc1ccc2c(c1)C(C)=CC(C)(C)N2C(=O)Nc1ccccc1`, the inhibition is 14.3% (active).

For the molecule `Nn1c(Cc2cccc3ccccc23)nnc1SCC(=O)N1CC(=O)Nc2ccccc21`, the inhibition was 15.1% (active).

On to `CC(C)(C)C1CCC(OC(=O)CCC(=O)Nc2ccccc2)CC1` (configuration not stated), for which the inhibition was -0.76%.

As to `CN1CCN(CC(=O)Nc2cccc([N+](=O)[O-])c2)CC1`, the inhibition is 7.61%.

`O=C(NCc1cccs1)C(=O)NCC1OCCCN1S(=O)(=O)c1ccc(F)cc1` (configuration not stated): the inhibition is -5.51%.

Turning to `CC(C)OCC(O)CN1CCN(C(c2ccccc2)c2ccccc2)CC1` (configuration not stated), the inhibition is 2.7%.

Regarding `O=C1/C(=C\c2cccnc2)CN(Cc2ccccc2)C/C1=C\c1cccnc1`, the inhibition is -6.31%.

As to `CC[n+]1c(C)n(-c2ccccc2)c2ccc(NC(C)=O)cc21`, the inhibition was -7.36%.

As for `CCOC(=O)N1CCN(C(=S)Nc2ccc(C)cc2C)CC1`, the inhibition is -5.94%.

Regarding `O=C(Cc1cccs1)N/N=C/c1ccc(OCc2ccccc2)cc1`, the inhibition was -9.96%.

`O=C(O)CCS(=O)(=O)c1ccc(-c2ccccc2)cc1`: the inhibition was -1.5%.

`COc1cc(/C=N/NC(=O)c2ccccc2)ccc1OS(=O)(=O)c1ccccc1`: the inhibition is -11.2%.

As for `COc1ccc(S(=O)(=O)Nc2ccc(O)c(Sc3nc4ccccc4s3)c2)cc1`, the inhibition is -4.18%.

Consider `CCC(=O)Nc1ccc(C(=O)Nc2cccc(OC)c2)cc1`, for which the inhibition is -4.79%.

Take `COc1cccc(N(Cc2nnc3n2CCCCC3)C(=O)Nc2ccccc2F)c1`: the inhibition was -3.77%.

Regarding `CCOC(=O)c1sc(=NC(=O)/C=C/c2cccs2)n(C)c1C`, the inhibition was -10.7%.

For the molecule `CC(C)OCCCNC(=O)CNC(=O)c1cccs1`, the inhibition is 14.6% (active).

In the case of `Cc1ccnc(-n2sc3ccccc3c2=O)n1`, the inhibition was 43.2% (active).

As for `COc1ccc(OC)c(NC(=S)N2CCc3ccccc3C2)c1`, the inhibition was 1.81%.

Regarding `CCCc1nc2oc3c(OCC)ncnc3c2c2c1COC(C)(C)C2`, the inhibition was -0.01%.

As for `Cc1cc([N+](=O)[O-])nn1Cc1ccc(F)cc1`, the inhibition is 16.8% (active).

Consider `CN1CCNC(=O)C1CC(=O)N1CC=C(c2ccc(F)cc2)CC1` (configuration not stated), for which the inhibition is 1.72%.

For the molecule `O=S(=O)(NC1CC1)c1ccc2c3c(cccc13)CC2`, the inhibition was -3.01%.

On to `CC1CCN(C2=NC(=O)/C(=C/c3cn[nH]c3-c3ccccc3)S2)CC1`, for which the inhibition was -1.8%.

On to `O=[N+]([O-])c1ccc(N2CCN(c3ccc(O)cc3)CC2)c(Cl)c1`, for which the inhibition is -8.4%.

In the case of `COc1ccc(C(=O)NN2C(=O)C3C(c4ccccc4)C=CC(c4ccccc4)C3C2=O)cc1` (configuration not stated), the inhibition is -6.27%.

As for `O=C(NCC1CCN(Cc2ccccc2Cl)CC1)Nc1cccc(Cl)c1`, the inhibition is -3.66%.

`Cc1onc(-c2ccccc2Cl)c1C(=O)OCC(=O)c1ccccc1`: the inhibition was -7.59%.

In the case of `Nc1nnc(SCC(=O)OCc2ccc(Cl)c(Cl)c2)s1`, the inhibition was -1.35%.

Turning to `CCNC(=S)N1CCC(c2nc3cc(C)c(C)cc3[nH]2)CC1`, the inhibition was -6.72%.

With `CCn1c(CNC(=O)c2ccccc2)nnc1SCC(=O)N1CCN(c2ccccc2)CC1`, the inhibition is -8.71%.

Turning to `O=c1nc(N/N=C/c2ccco2)cn[nH]1`, the inhibition was -3.99%.

For the molecule `COCCN(Cc1nc(-c2ccc(C(F)(F)F)cc2)no1)C(C)C`, the inhibition is 15% (active).

`O=C(c1ccc(F)cc1)N1CCC(n2nnc3ccccc32)CC1`: the inhibition is 1.82%.

Turning to `O=C(Nc1nc(-c2cccnc2)cs1)c1ccccc1F`, the inhibition is -5.59%.

For the molecule `Cc1ccc(C(C(=O)NC2CCCC2)N(Cc2ccco2)C(=O)CCC(=O)Nc2ccccn2)cc1` (configuration not stated), the inhibition is -4.24%.

Take `COCCNC(=O)Nc1ccc2nc(-c3ccco3)c(-c3ccco3)nc2c1`: the inhibition was 17.9% (active).

As to `O=C(CCCC(=O)N(CC(=O)NC1CCCC1)Cc1ccccc1Cl)Nc1ccccn1`, the inhibition was 16.9% (active).

In the case of `CCCC(=O)Nc1ccc2c(c1)nc(CCNC(=O)c1ccco1)n2C`, the inhibition is -8.19%.

In the case of `O=C(CCC1CCCN(Cc2ccc(O)c(Cl)c2)C1)NCc1ccccc1F` (configuration not stated), the inhibition is -3.09%.

Regarding `COc1ccc(C2NC(=S)NC3=C2CCc2ccccc23)cc1OC` (configuration not stated), the inhibition is -1.09%.

Take `COCCOC(=O)C1=C(C)Nc2nc(C)nn2C1c1ccccc1` (configuration not stated): the inhibition was 0.85%.

With `Cc1c(CCO)sc[n+]1CC(=O)OC12CC3CC(CC(C3)C1)C2`, the inhibition was 6.14%.

Turning to `COc1ccc(N2C(=O)C3CCCN3C2c2cccc(OC)c2)cc1` (configuration not stated), the inhibition is -6.79%.

Take `CCN1CCc2nc(NC(=O)c3cc(F)c(F)cc3Cl)sc2C1`: the inhibition was -0.19%.

As for `CCC(CC)c1nnc(NC(=O)/C=C/c2ccco2)s1`, the inhibition was -5.03%.

`COc1ccc(CCC(=O)OCC(=O)Nc2ccc(C)c(S(=O)(=O)N(C)C)c2)cc1`: the inhibition is -1.71%.

In the case of `Cc1ccc(C(=O)COC(=O)CCN2C(=O)C3C4CC(C(Br)C4Br)C3C2=O)cc1` (configuration not stated), the inhibition was -2.32%.

Regarding `COc1ccc(-n2nnnc2SCc2nc(N)nc(N3CCOCC3)n2)cc1`, the inhibition is 14.8% (active).

For `Cc1ccccc1C(=O)Nc1ccc(N2CCCCCC2)cc1`, the inhibition was -6.04%.

As to `COc1ccc(/C=C(\C#N)C(=O)ONC2=NCCCCC2)cc1`, the inhibition is -9.38%.

For `CSc1ccccc1NC(=O)CN(C)CC(=O)Nc1ccc(Cl)cc1[N+](=O)[O-]`, the inhibition was 6.47%.

With `O=c1[nH]n(-c2ccc([N+](=O)[O-])cc2)c(=O)c2ccccc12`, the inhibition was 15.9% (active).

In the case of `O=C(N/N=C/c1c(Cl)[nH]c2ccccc12)c1sc2ccccc2c1Cl`, the inhibition is -18.2%.

For `COc1ccc(C2CC(c3ccccc3)=NN2C(=O)CSc2nccc(=O)[nH]2)cc1` (configuration not stated), the inhibition was -13.6%.
